From ChEMBL document CHEMBL1156509, “Survival in the presence of antifungals: genome-wide expression profiling of Aspergillus niger in response to sublethal concentrations of caspofungin and fenpropimorph” (2007)
Calls of active or inactive are those of the source. No cut-off for these calls is given here.

How the values were obtained:
Assay type in all cases: functional, organism-based
Aspergillus niger [1] = test: Induction of GFP tagged PagsA expression in Aspergillus niger JvD1.1 at 104.2 ug/mL by fluorescence microscopy
How it was run: (§1)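 agsA promoter-GFP reporters, cytoplasmic (JvD1.1) or nuclear H2B-targeted (RD6.47). Germlings pre-grown 6 h at 37 °C in 2× CM, exposed 3 h at 30 °C to seven 2-fold dilutions. GFP levels were scored by fluorescence microscopy as 0 (basal), 1 (intermediate) or 2 (high). Controls: gpdA-H2B-GFP strain MA26.1 (positive), N402 (negative).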

Aspergillus niger [2] = test: Induction of GFP tagged PagsA-H2B expression in Aspergillus niger RD6.47 at 104.2 ug/mL by fluorescence microscopy; how it was run: as §1
Aspergillus niger [3] = test: Antifungal activity against Aspergillus niger JvD1.1 at 104.2 ug/mL by microtiter plate
How it was run: (§2)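 Reporter conidia (2×10^4 per well) were pre-grown 6 h at 37 °C in 2× CM in glass-bottom plates. An equal volume of a 2-fold dilution series (seven concentrations) was added, then 3 h at 30 °C. Medium was discarded and adherent germlings imaged. Growth inhibition was scored 0/1/2 from hyphal length.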

Aspergillus niger [4] = test: Antifungal activity against Aspergillus niger RD6.47 at 104.2 ug/mL by microtiter plate; how it was run: as §2

Row | SMILES | Activity (Aspergillus niger [1]) | Activity (Aspergillus niger [2]) | Activity (Aspergillus niger [3]) | Activity (Aspergillus niger [4])
1 | CCCCCCC(=O)CCCCCC/C=C/C[C@@H](O)[C@H](O)[C@@](N)(CO)C(=O)O | inactive | inactive | inactive | inactive
2 | N#Cc1c[nH]cc1-c1cccc2c1OC(F)(F)O2 | Active | Active | Active | Active
3 | COC(=O)N(OC)c1ccccc1COc1ccn(-c2ccc(Cl)cc2)n1 | inactive | inactive | Active | Active
4 | CCCCNC(=O)n1c(NC(=O)OC)nc2ccccc21 | inactive | inactive | Active | Active
5 | CCCN(CC)CC1COC2(CCC(C(C)(C)C)CC2)O1 (stereo not given) | Active | Active | Active | Active
